Source: ChEMBL document CHEMBL1137262, “Design and synthesis of APTCs (aminopyrrolidinetricarboxylic acids): identification of a new group III metabotropic glutamate receptor selective agonist” (Bioorg Med Chem Lett, 2006)

Legend:
Assay type in all cases: functional, cell-based
[1] = target: Metabotropic glutamate receptor 2 (Rattus norvegicus, UniProt P31421); experiment: Activity at rat mGluR2 receptor measured as intracellular calcium concentration in HEK293 cells
In short: (§1)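 HEK293 cells were transfected with the indicated receptor, seeded on polyornithine-coated plates and cultured 24 h. Fluorescence (ex 485/em 525 nm) was read every 1.5 s for 60 s after compound addition. Agonism was scored versus basal signal. Dose–response curves were fitted; means of three experiments in triplicate.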

[2] = target: Metabotropic glutamate receptor 4 (Rattus norvegicus, UniProt P31423); experiment: (§2) Activity at rat mGluR4 receptor measured as intracellular calcium concentration in HEK293 cells; in short: as §1
Chain of Metabotropic glutamate receptor 4 (P31423 whole entry): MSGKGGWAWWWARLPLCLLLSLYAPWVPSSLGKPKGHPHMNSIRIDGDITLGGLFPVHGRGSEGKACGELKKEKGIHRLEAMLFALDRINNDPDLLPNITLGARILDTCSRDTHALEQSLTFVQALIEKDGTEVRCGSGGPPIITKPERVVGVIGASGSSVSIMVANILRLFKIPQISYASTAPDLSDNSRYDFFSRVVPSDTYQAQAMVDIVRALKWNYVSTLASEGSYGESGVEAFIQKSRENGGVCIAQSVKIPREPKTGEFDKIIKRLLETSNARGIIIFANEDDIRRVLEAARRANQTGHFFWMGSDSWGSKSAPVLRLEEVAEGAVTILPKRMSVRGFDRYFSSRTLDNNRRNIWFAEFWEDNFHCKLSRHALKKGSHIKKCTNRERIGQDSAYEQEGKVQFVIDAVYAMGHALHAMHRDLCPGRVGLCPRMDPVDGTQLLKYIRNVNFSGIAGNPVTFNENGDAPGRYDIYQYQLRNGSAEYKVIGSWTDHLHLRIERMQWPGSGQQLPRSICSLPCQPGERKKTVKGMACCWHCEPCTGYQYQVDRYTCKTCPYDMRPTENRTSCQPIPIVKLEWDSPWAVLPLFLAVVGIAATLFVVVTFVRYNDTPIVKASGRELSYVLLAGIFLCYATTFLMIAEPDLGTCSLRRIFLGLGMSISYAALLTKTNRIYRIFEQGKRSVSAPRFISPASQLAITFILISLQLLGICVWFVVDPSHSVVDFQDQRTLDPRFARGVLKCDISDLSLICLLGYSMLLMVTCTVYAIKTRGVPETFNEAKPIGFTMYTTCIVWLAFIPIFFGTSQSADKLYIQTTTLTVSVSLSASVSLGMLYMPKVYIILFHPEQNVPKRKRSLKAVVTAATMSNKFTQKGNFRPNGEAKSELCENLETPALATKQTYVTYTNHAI

[3] = target: Metabotropic glutamate receptor 5 (Rattus norvegicus, UniProt P31424); experiment: Activity at rat mGluR5 receptor measured as intracellular calcium concentration in HEK293 cells; in short: as §1
Chain of Metabotropic glutamate receptor 5 (P31424 whole entry): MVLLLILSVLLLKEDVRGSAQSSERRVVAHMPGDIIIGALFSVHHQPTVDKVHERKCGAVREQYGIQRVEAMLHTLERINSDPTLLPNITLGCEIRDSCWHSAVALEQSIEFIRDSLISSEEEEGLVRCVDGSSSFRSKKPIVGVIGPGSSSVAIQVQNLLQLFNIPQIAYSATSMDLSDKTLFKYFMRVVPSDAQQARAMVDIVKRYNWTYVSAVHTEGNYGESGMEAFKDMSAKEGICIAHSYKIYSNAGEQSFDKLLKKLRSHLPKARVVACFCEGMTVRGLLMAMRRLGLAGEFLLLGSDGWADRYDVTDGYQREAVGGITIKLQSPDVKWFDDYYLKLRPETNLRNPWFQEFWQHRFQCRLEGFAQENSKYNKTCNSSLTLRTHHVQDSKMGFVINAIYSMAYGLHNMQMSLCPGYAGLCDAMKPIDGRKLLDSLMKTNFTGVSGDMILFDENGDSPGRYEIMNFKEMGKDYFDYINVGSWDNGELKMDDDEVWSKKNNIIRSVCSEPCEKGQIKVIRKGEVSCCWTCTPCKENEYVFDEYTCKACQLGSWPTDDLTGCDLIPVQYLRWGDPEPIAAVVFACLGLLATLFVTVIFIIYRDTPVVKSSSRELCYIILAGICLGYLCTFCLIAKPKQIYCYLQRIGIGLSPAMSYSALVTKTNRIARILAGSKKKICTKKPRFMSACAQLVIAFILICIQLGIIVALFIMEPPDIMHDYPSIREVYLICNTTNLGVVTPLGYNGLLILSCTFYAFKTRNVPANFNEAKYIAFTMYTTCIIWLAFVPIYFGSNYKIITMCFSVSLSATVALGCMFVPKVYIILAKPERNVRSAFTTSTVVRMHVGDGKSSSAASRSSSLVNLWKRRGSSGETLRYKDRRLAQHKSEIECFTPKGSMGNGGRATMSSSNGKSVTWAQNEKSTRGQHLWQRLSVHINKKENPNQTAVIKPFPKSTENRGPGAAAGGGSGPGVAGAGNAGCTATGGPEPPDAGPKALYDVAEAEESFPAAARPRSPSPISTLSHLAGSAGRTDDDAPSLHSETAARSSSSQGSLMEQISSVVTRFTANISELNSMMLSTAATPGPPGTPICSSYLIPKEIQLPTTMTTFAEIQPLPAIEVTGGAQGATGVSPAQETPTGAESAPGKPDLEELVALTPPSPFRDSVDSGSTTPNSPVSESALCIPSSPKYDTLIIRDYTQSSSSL

[4] = target: Metabotropic glutamate receptor 6 (Rattus norvegicus, UniProt P35349); experiment: Activity at rat mGluR6 receptor measured as intracellular calcium concentration in HEK293 cells; in short: as §1
Chain of Metabotropic glutamate receptor 6 (P35349 whole entry): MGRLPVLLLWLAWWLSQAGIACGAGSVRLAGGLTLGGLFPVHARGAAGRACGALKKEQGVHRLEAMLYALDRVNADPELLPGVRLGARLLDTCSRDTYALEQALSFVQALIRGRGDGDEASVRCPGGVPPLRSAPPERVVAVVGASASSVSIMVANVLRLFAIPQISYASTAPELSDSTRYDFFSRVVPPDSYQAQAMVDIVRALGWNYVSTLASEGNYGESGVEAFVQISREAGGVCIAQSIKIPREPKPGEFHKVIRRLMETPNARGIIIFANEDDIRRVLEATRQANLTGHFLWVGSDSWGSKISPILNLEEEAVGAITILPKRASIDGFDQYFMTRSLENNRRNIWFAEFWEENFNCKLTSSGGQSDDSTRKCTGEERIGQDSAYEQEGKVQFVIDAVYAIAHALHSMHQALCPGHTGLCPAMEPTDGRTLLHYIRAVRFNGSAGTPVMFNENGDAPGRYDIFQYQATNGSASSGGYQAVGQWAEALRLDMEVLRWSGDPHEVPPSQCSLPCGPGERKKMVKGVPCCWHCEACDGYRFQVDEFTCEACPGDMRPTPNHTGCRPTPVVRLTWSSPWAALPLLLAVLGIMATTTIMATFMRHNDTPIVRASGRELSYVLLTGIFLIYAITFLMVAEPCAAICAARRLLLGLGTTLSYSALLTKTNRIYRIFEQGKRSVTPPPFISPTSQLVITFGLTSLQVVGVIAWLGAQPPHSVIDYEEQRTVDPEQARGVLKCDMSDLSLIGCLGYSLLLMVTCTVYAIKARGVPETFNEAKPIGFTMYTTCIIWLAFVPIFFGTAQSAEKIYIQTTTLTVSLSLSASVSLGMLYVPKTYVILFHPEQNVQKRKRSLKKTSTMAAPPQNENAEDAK

[5] = target: Metabotropic glutamate receptor 7 (Rattus norvegicus, UniProt P35400); experiment: Activity at rat mGluR7 receptor measured as intracellular calcium concentration in HEK293 cells; in short: as §1
[6] = target: Metabotropic glutamate receptor 8 (Rattus norvegicus, UniProt P70579); experiment: (§3) Activity at rat mGluR8 receptor measured as intracellular calcium concentration in HEK293 cells; in short: as §1
Chain of Metabotropic glutamate receptor 8 (P70579 whole entry): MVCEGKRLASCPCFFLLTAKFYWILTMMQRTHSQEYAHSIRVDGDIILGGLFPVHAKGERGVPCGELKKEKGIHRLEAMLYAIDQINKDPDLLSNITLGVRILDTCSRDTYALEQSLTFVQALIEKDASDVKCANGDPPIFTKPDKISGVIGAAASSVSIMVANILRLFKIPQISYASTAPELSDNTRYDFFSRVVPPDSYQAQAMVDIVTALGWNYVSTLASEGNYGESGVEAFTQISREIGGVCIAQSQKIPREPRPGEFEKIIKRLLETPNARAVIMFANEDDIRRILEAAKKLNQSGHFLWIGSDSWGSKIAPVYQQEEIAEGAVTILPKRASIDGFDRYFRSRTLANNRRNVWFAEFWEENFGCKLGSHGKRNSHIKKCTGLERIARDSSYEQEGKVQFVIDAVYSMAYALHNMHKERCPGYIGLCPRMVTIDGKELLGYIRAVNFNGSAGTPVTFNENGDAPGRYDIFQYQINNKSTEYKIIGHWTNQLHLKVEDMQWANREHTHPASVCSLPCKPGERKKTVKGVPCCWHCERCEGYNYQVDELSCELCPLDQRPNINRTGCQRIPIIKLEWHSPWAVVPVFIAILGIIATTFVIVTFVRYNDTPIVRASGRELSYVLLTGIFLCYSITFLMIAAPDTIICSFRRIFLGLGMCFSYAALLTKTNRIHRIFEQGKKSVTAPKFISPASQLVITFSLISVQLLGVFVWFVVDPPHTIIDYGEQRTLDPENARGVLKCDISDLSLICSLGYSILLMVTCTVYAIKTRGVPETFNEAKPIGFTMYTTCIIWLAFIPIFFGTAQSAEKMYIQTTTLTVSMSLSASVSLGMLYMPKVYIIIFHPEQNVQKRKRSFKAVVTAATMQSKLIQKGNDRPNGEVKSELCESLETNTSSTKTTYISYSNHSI

[7] = target: Metabotropic glutamate receptor 4 (Rattus norvegicus) (UniProt P31423); experiment: Activity at rat mGluR4 receptor measured as intracellular calcium concentration in HEK293 cells relative to glutamate
Chain of Metabotropic glutamate receptor 4 (Rattus norvegicus) (P31423 whole entry): as the sequence (P31423 whole entry) above

[8] = target: Metabotropic glutamate receptor 8 (Rattus norvegicus) (UniProt P70579); experiment: Activity at rat mGluR8 receptor measured as intracellular calcium concentration in HEK293 cells relative to glutamate
Chain of Metabotropic glutamate receptor 8 (Rattus norvegicus) (P70579 whole entry): as the sequence (P70579 whole entry) above

[9] = target: Metabotropic glutamate receptor 4 (Rattus norvegicus) (UniProt P31423); experiment: Activity against rat mGluR4 receptor measured as intracellular calcium concentration in HEK293 cells at 450 uM; conditions: filed as agonist
[10] = target: Metabotropic glutamate receptor 8 (Rattus norvegicus) (UniProt P70579); experiment: as §3; conditions: filed as partial agonist; in short: as §1
[11] = target: Metabotropic glutamate receptor 4 (Rattus norvegicus) (UniProt P31423); experiment: as §2; conditions: filed as agonist; in short: as §1
[12] = target: Metabotropic glutamate receptor 1 (Rattus norvegicus, UniProt P23385); experiment: Activity at rat mGluR1 receptor measured as intracellular calcium concentration in HEK293 cells; in short: as §1

Chain of Metabotropic glutamate receptor 2 (P31421 whole entry): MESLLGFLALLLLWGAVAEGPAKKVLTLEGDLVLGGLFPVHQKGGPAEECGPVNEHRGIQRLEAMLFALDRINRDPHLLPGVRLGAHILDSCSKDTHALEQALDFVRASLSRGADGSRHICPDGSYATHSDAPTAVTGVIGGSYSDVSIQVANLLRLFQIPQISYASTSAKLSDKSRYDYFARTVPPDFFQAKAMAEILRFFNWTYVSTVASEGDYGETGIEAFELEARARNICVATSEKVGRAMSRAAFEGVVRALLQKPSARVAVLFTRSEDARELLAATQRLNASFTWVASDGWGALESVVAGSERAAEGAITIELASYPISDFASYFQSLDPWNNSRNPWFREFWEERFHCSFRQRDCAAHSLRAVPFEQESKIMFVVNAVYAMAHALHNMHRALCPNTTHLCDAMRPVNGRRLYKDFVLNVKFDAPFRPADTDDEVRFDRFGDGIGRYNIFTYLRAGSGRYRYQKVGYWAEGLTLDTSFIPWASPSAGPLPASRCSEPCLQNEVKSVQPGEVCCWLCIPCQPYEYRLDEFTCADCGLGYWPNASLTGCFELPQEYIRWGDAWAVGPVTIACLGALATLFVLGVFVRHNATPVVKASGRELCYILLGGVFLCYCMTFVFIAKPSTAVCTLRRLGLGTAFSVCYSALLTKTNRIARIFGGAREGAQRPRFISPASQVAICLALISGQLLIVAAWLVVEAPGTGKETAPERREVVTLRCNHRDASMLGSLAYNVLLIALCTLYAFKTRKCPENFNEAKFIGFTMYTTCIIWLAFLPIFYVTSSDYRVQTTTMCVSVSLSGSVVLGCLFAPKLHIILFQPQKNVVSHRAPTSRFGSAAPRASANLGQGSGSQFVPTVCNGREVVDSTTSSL

EC50 [1] [µM]	EC50 [2] [µM]	EC50 [3] [µM]	EC50 [4] [µM]	EC50 [5] [µM]	EC50 [6] [µM]	Emax [7] [%]	Emax [8] [%]	Activity [9]	Activity [10]	Activity [11]	EC50 [12] [µM]	Compound
> 1000	7.2	> 1000	18.4	1200	10.1	–	–	–	–	–	–	N[C@@]1(C(=O)O)C[C@H](C(=O)O)[C@H](C(=O)O)C1
> 5000	48.3	> 5000	378	–	56.2	75	36	Agonist	Partial agonist	Agonist	> 5000	N[C@@]1(C(=O)O)C[C@@H](C(=O)O)N(C(=O)/C=C/C(=O)O)C1
